# Test results reported in ChEMBL document CHEMBL1127739, “Newly discovered stereochemical requirements in the side-chain conformation of delta opioid agonists for recognizing opioid delta receptors” (J Med Chem, 1994).
# How the values were obtained:
# [1] = Selectivity is the ratio between IC50 values of [3H]CTOP and [3H][p-Cl-phe4]-DPDPE
# Outline: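 Brain membranes were homogenised in 50 mM Tris-HCl pH 7.4, pelleted at 48000g, and preincubated at 25 °C for 30 min to strip endogenous peptides. Buffer contained BSA, bestatin, bacitracin, captopril and toluenesulfonyl fluoride. δ radioligand was [3H][D-Pen2,p-Cl-Phe4,D-Pen5]enkephalin 0.75 nM; μ was [3H]CTOP 0.5 nM. Ten concentrations over 800-fold, in duplicate. Nonspecific binding used 10 μM naltrexone. Incubated 25 °C for 3 h, then filtered and counted.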
# [2] = target: Delta-type opioid receptor (Mus musculus, UniProt P32300); assay: Effective concentration was measured towards delta opioid receptor using mouse vas deferens(MVD, delta) bioassay in vitro
# Outline: (§1)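 Electrically stimulated MVD (male ICR mice, 25–30 g) and GPI longitudinal muscle-myenteric plexus (male Hartley guinea pigs, 150–400 g) in 37 °C oxygenated Krebs, magnesium-free for MVD. Tension 1 g (MVD 0.5 g); stimulation 0.1 Hz, 0.4-ms pulses (MVD 2.0 ms), supramaximal voltage.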
# [3] = target: Opioid receptors; mu & delta (Homo sapiens) (UniProt P41143+P35372); assay: Selectivity is the ratio between EC50 values GPI(mu) and MVD(delta); assay type: protein assay
# Outline: as §1, with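 “voltage. Agonist applied 3 min; percent inhibition of contraction height.” for “voltage.”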
# Mu-type opioid receptor = Mu-type opioid receptor (Cavia porcellus, UniProt P97266); assay: Effective concentration was measured towards mu opioid receptor using guinea pig ileum (GPI, mu) bioassay in vitro; assay type: tissue-based; outline: as §1
# Sequence of Mu-type opioid receptor (P97266 whole entry): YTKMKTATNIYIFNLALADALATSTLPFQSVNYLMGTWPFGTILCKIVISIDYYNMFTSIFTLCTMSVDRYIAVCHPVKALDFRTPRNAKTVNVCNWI
# Sequence of Opioid receptors; mu & delta (Homo sapiens) (P35372 whole entry, looked up): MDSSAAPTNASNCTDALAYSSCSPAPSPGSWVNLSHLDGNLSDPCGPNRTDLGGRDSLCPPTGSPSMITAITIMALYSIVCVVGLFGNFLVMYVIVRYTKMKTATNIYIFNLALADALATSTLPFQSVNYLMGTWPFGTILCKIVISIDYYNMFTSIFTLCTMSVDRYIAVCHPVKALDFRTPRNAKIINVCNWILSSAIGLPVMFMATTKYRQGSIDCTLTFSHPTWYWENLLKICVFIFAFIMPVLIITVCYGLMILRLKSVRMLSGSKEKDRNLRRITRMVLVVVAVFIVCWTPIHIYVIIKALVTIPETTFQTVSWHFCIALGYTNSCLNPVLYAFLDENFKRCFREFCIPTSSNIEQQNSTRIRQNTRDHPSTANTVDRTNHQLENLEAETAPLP
# Sequence of Opioid receptors; mu & delta (Homo sapiens) (P41143 whole entry, looked up): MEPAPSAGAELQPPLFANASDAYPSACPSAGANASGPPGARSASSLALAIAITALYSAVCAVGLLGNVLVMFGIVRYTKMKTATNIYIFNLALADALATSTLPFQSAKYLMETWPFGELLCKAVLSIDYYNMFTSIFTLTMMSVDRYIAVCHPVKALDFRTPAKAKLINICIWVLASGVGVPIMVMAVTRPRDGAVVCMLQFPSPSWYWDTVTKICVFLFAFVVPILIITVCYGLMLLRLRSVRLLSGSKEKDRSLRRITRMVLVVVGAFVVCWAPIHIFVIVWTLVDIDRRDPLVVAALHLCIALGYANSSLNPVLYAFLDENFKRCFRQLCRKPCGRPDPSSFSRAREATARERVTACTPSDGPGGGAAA
# Sequence of Delta-type opioid receptor (P32300 whole entry): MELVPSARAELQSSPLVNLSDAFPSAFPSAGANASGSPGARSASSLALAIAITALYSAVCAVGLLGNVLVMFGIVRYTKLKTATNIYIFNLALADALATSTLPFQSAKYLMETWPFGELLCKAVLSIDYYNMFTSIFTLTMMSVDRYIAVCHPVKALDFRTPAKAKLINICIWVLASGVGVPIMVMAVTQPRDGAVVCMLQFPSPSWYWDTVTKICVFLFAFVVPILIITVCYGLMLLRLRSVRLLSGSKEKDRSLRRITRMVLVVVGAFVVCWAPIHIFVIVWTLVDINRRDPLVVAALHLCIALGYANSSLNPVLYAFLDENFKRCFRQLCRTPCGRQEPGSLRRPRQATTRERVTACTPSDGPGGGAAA
smiles,measurement,setting,value
Cc1cc(O)cc(C)c1[C@H](C)[C@H](N)C(=O)N[C@H](C)C(=O)N[C@@H](Cc1ccccc1)C(=O)N[C@@H](CC(=O)O)C(=O)N[C@H](C(=O)N[C@H](C(=O)NCC(N)=O)C(C)C)C(C)C,Selectivity,[1],5740
same,EC50,[2],0.00066 µM
same,Selectivity,[3],5820
same,EC50,Mu-type opioid receptor,3.84 µM
Cc1cc(O)cc(C)c1[C@H](C)[C@H](N)C(=O)N[C@H]1C(=O)NCC(=O)N[C@@H](Cc2ccccc2)C(=O)N[C@@H](C(=O)O)C(C)(C)SSC1(C)C,Selectivity,[1],3.4
same,EC50,[2],0.168 µM
same,Selectivity,[3],1.74
same,EC50,Mu-type opioid receptor,0.293 µM
